Reference: article PMC3850770 (Chemical research in toxicology, 2012)
Values belong to the molecule of their own block, whether it stands above or below them.

Assays:
[1] = target: T1, P450 2W1 (Homo sapiens, UniProt Q8TAV3); test: Steady-state kinetics of P450 2W1-catalyzed oxidation; type: in vitro ADME
T1 sequence (Q8TAV3 23-490): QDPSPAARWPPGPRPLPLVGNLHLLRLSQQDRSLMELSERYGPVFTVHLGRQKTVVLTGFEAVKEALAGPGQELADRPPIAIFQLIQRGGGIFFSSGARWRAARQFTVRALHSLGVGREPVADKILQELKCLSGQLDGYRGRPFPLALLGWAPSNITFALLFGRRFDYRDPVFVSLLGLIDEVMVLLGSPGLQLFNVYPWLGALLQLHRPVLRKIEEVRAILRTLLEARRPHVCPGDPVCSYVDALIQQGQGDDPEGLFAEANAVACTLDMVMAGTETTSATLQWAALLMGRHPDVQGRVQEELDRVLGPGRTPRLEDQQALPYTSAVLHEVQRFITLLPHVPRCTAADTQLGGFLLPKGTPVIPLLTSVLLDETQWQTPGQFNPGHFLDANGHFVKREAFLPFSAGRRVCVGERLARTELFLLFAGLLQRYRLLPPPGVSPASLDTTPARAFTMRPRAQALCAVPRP
In short: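 Same P450 and NADPH-generating levels as qualitative incubations, in 0.10 M phosphate, pH 7.4. Substrate 0–200 μM, in duplicate, at 37 °C. With 2W1: 10 min (dimethoxyphenyl substrate) or 15 min (aminophenyl substrate); with 1A1: 15 and 25 min respectively. CH2Cl2 quench, benzothiazole internal standard added, extract quantified by HPLC-UV. Km and kcat from nonlinear regression.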

[2] = target: T2, P450 1A1 (Homo sapiens, UniProt P04798); test: Steady-state kinetics of P450 1A1-catalyzed oxidation; type: in vitro ADME; details: oxidation of 5F 203 to form 8a
T2 sequence (P04798 1-512): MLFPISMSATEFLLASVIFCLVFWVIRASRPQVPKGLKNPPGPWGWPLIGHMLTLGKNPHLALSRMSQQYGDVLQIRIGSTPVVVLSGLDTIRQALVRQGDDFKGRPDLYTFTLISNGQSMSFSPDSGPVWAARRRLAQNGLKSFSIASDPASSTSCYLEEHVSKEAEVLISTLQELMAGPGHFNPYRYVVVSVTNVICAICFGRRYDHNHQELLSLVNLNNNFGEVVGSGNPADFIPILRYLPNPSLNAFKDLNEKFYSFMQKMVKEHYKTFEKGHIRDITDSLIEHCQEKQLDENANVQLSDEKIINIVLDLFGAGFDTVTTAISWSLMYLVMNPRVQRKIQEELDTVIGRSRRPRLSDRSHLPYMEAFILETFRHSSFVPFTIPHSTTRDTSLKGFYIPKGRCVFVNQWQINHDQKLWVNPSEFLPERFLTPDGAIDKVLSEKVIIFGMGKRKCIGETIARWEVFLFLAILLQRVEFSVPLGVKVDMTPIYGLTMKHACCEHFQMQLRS

[3] = target: T1, P450 2W1; test: Preliminary incubation with P450 2W1, products by HPLC-UV; type: in vitro ADME; details: recombinant human P450 2W1
In short: (§1)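 Recombinant human P450 at 0.3–0.8 μM, either in E. coli membranes or purified and reconstituted with 2-fold excess NADPH-P450 reductase plus 30 μM DLPC. Substrate 100 μM with NADPH-generating system in 0.10 M potassium phosphate, pH 7.4; 37 °C for 30–60 min. Extracted into 2 volumes CH2Cl2, residue taken up in CH3CN. Read by C18 HPLC with photodiode-array UV, acetonitrile/water gradient containing 0.5% formic acid.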

[4] = target: T3, P450 2S1 (Homo sapiens, UniProt Q96SQ9); test: Preliminary incubation with P450 2S1, products by HPLC-UV; type: in vitro ADME; details: recombinant human P450 2S1
T3 sequence (Q96SQ9 1-504): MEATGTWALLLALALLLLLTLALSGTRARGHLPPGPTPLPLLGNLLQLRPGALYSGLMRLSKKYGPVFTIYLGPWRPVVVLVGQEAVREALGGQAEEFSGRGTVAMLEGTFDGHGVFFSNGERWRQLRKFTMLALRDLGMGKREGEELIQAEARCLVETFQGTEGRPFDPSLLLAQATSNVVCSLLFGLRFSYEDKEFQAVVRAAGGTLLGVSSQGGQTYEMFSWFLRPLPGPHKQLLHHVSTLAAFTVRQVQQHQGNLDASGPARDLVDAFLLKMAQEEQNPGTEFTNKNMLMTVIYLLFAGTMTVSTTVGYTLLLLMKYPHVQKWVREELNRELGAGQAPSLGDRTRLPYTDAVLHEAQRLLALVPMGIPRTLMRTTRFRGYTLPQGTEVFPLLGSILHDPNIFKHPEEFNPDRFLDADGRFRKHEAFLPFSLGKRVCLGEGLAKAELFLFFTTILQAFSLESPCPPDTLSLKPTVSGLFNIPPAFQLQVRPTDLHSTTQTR
In short: as §1

[5] = test system: P450 2W1, P450 1A1, or human liver microsomes; test: GSH adduct formation from oxidation products; type: in vitro ADME; details: 5 mM GSH, 100 μM substrate, LC-MS
In short: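 P450 2W1 or 1A1 in E. coli membranes, or human liver microsomes pooled from ten donors, at 0.50 μM with 100 μM substrate, 5 mM GSH and 4 μg mL−1 catalase. Incubated 12–15 h at 37 °C, stopped with 2 volumes CH3CN; supernatant analysed by ESI+ LC-MS.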

[6] = test system: MCF-7 cells; details: ref [12], [13]; cited from earlier work
[7] = test system: MDA 468 cells; details: ref [12], [13]; cited from earlier work
[8] = test system: IGROV-1 cells; details: ref [12], [13]; cited from earlier work
[9] = test system: colon, lung, and breast cancer cell lines; details: ref [19]; cited from earlier work
[10] = test system: dGuo; test: dGuo adduct formation with synthetic 10; details: after Ac2O activation, 37 °C under argon 2 h, LC-MS m/z 524
[11] = Solubility in organic solvents; type: physicochemical; details: in CHCl3 and CH3OH
[12] = substrate: COc1ccc(-c2nc3cc(F)ccc3s2)cc1OC; test: Steady-state kinetics of P450 1A1-catalyzed oxidation; type: in vitro ADME, human; details: other: P450 1A1, substrate GW 610, product 4c; pH 7.4; 37.0 °C
[13] = substrate: Cc1cc(-c2nc3cc(F)ccc3s2)ccc1N; test: as above; type: in vitro ADME, human; details: pH 7.4, 37.0 °C
[14] = other: P450 1A1, substrate 5F 203, product 8a
[15] = other: P450 1A1, substrate 5F 203, product 8b

- kcat ([1]; P450 2W1, substrate 5F 203, product 8a): 0.0158 ± 0.0017 s⁻¹
- kcat ([1]; P450 2W1, substrate 5F 203, product 10): 0.00933 ± 0.001 s⁻¹
- Km at 15 min ([1]; human, pH 7.4, Km, P450 2W1, substrate 5F 203, product 8a): 31 ± 11 µM
- Km at 15 min ([1]; human, pH 7.4, Km, P450 2W1, substrate 5F 203, product 10): 35 ± 12 µM
- efficiency of P450 1A1 relative to P450 2W1 [2]: ~ 2 fold
- product formation on incubation with P450 2W1 [3]: Products were formed
- product formation on incubation with P450 2S1 [4]: no products were observed
- GSH conjugate formation [5]: detected
Molecule: Cc1cc(-c2nc3cc(F)ccc3s2)ccc1N [5F 203, 2-(4-Amino-3-methylphenyl)-5-fluorobenzothiazole]
- GI50 [6]: < 1 nM
- GI50 [7]: < 1 nM
- GI50 [8]: < 1 nM

- kcat ([1]; P450 2W1, substrate GW 610, product 4c): 0.0633 ± 0.0067 s⁻¹
- efficiency of P450 2W1 relative to P450 1A1 ([1]; formation of 4c from GW 610): 5 fold
- Km at 10 min ([1]; human, pH 7.4, Km, P450 2W1, substrate GW 610, product 4c): 22 ± 7 µM
- product formation on incubation with P450 2W1 [3]: Products were formed
- product formation on incubation with P450 2S1 [4]: no products were observed
- GSH conjugate formation [5]: detected
Molecule: COc1ccc(-c2nc3cc(F)ccc3s2)cc1OC [GW 610, 5-Fluoro-2-(3,4-dimethoxyphenyl)-benzothiazole]
- GI50 [9]: < 0.1 nM

- solubility [11]: very poor
Molecule: Cc1cc(-c2nc3cc(F)ccc3s2)ccc1NO [compound 10, 2-(4-Hydroxylamino-3-methylphenyl)-5-fluorobenzothiazole]
- dGuo adduct formation [10]: consistent with a dGuo adduct of compound 10

The remaining lines, values behind:

Molecule: c1ccc(-c2nc3ccccc3s2)cc1 [2-phenylbenzothiazole, reference compound]
- product formation on incubation with P450 2W1 [3]: No products were observed
- product formation on incubation with P450 2S1 [4]: No products were observed

B1: P450 1A1 (Homo sapiens) (protein)
chain: MLFPISMSATEFLLASVIFCLVFWVIRASRPQVPKGLKNPPGPWGWPLIGHMLTLGKNPHLALSRMSQQYGDVLQIRIGSTPVVVLSGLDTIRQALVRQGDDFKGRPDLYTFTLISNGQSMSFSPDSGPVWAARRRLAQNGLKSFSIASDPASSTSCYLEEHVSKEAEVLISTLQELMAGPGHFNPYRYVVVSVTNVICAICFGRRYDHNHQELLSLVNLNNNFGEVVGSGNPADFIPILRYLPNPSLNAFKDLNEKFYSFMQKMVKEHYKTFEKGHIRDITDSLIEHCQEKQLDENANVQLSDEKIINIVLDLFGAGFDTVTTAISWSLMYLVMNPRVQRKIQEELDTVIGRSRRPRLSDRSHLPYMEAFILETFRHSSFVPFTIPHSTTRDTSLKGFYIPKGRCVFVNQWQINHDQKLWVNPSEFLPERFLTPDGAIDKVLSEKVIIFGMGKRKCIGETIARWEVFLFLAILLQRVEFSVPLGVKVDMTPIYGLTMKHACCEHFQMQLRS
- Km [12]: 10 ± 3 µM
- kcat [12]: 0.00617 ± 0.0005 s⁻¹
- kcat/Km [12]: 600 ± 167 M⁻¹ s⁻¹
- Km [13, 14]: 32 ± 9 µM
- kcat [13, 14]: 0.0283 ± 0.00333 s⁻¹
- kcat/Km [13, 14]: 900 ± 333 M⁻¹ s⁻¹
- Km [13, 15]: 29 ± 8 µM
- kcat [13, 15]: 0.0517 ± 0.005 s⁻¹
- kcat/Km [13, 15]: 1830 ± 500 M⁻¹ s⁻¹
